# Data: ChEMBL document CHEMBL3627660, “Tetrafluorophenoxymethyl ketone cruzain inhibitors with improved pharmacokinetic properties as therapeutic leads for Chagas' disease” (Bioorg Med Chem Lett, 2015)
# System: not listed separately
# Assay: Half life in mouse at 40 mg/kg, po
# Assay type: ADME, organism-based
# Details: in vivo
# How it was run: (§1)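 Mouse PK study with two dosing arms: 40 mg/kg orally and 10 mg/kg intravenously. The parameters derived were AUC, T1/2, CL, Vss and F%.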
row,Compound,half-life
1,CCCCC(C(=O)COc1c(F)c(F)cc(F)c1F)n1cc([C@@](C)(NCc2ccn3nccc3n2)C2CCCC2)nn1 (some centres undefined),2.32 h
2,CCCCC(C(=O)COc1c(F)c(F)cc(F)c1F)n1cc([C@@](C)(NCc2ccc3ncsc3c2)C(C)C)nn1 (some centres undefined),3.41 h
3,CCCCC(C(=O)COc1c(F)c(F)cc(F)c1F)n1cc([C@@](C)(NCc2ccc3ncccc3c2)C2CCCC2)nn1 (some centres undefined),3 h
4,CCCCC(C(=O)COc1c(F)c(F)cc(F)c1F)n1cc([C@@](C)(NCc2ccc3ncccc3c2)C(C)C)nn1 (some centres undefined),3.34 h

# System: not listed separately
# Assay: Cmax in mouse at 10 mg/kg, iv
# Assay type: ADME, organism-based
# Parameters: dose 10 mg/kg, route intravenous
# Details: in vivo
# How it was run: (§2)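 In vivo mouse pharmacokinetic study with two arms, intravenous at 10 mg/kg and oral at 40 mg/kg. Exposure parameters derived were AUC, T1/2, CL, Vss and oral bioavailability (F%).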
row,Compound,Cmax
1,CCCCC(C(=O)COc1c(F)c(F)cc(F)c1F)n1cc([C@@](C)(NCc2ccc3ncccc3c2)C(C)C)nn1 (some centres undefined),4130 ng/mL

# System: MDCK
# Assay: Apparent permeability from apical to basolateral side in MDCK cells assessed as per 10^-6 cells
# Assay type: ADME, cell-based, Canis lupus familiaris
# Details: dog
row,Compound,Papp
1,CCCCC(C(=O)COc1c(F)c(F)cc(F)c1F)n1cc([C@@](C)(NCc2ccn3nccc3n2)C2CCCC2)nn1 (some centres undefined),2.9 ×10⁻⁶ cm/s
2,CCCCC(C(=O)COc1c(F)c(F)cc(F)c1F)n1cc([C@@](C)(NCc2ccn3nccc3n2)C(C)C)nn1 (some centres undefined),15.1 ×10⁻⁶ cm/s
3,CC(C)[C@](C)(NCc1ccc2ncccc2c1)c1cn(C(CCS(C)(=O)=O)C(=O)COc2c(F)c(F)cc(F)c2F)nn1 (some centres undefined),3.49 ×10⁻⁶ cm/s
4,CCCCC(C(=O)COc1c(F)c(F)cc(F)c1F)n1cc([C@@](C)(NCc2ccc3ncsc3c2)C(C)C)nn1 (some centres undefined),2.26 ×10⁻⁶ cm/s
5,CCCCC(C(=O)COc1c(F)c(F)cc(F)c1F)n1cc([C@@](C)(NCc2ccc3ncccc3c2)C2CCCC2)nn1 (some centres undefined),0.48 ×10⁻⁶ cm/s
6,CCCCC(C(=O)COc1c(F)c(F)cc(F)c1F)n1cc([C@@](C)(NCc2ccc3ncccc3c2)C(C)C)nn1 (some centres undefined),3.02 ×10⁻⁶ cm/s
7,C[C@@](NCc1ccc2ncsc2c1)(c1cn(C(CCS(C)(=O)=O)C(=O)COc2c(F)c(F)cc(F)c2F)nn1)C1CCCC1 (some centres undefined),6.8 ×10⁻⁶ cm/s

# Biological target: Cytochrome P450 3A4 (Homo sapiens, UniProt P08684)
# Assay: Inhibition of CYP3A4 (unknown origin)
# Assay type: ADME
# Details: not given
# Chain of Cytochrome P450 3A4 (P08684 whole entry): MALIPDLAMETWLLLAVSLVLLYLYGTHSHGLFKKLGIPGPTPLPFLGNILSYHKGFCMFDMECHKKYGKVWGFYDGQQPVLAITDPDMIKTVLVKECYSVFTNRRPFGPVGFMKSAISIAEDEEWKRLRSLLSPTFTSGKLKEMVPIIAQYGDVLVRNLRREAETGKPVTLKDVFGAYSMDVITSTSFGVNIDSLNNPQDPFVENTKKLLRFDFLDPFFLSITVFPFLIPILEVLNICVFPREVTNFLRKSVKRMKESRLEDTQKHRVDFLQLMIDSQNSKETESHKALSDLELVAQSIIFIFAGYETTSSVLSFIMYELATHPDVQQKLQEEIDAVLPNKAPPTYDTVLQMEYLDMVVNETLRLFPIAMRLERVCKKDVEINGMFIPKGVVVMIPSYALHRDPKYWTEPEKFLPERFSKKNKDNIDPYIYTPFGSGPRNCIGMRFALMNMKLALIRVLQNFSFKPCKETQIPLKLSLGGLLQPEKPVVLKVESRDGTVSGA
row,Compound,IC50
1,CCCCC(C(=O)COc1c(F)c(F)cc(F)c1F)n1cc([C@@](C)(NCc2ccn3nccc3n2)C2CCCC2)nn1 (some centres undefined),263 nM
2,CCCCC(C(=O)COc1c(F)c(F)cc(F)c1F)n1cc([C@@](C)(NCc2ccn3nccc3n2)C(C)C)nn1 (some centres undefined),314 nM
3,CC(C)[C@](C)(NCc1ccc2ncccc2c1)c1cn(C(CCS(C)(=O)=O)C(=O)COc2c(F)c(F)cc(F)c2F)nn1 (some centres undefined),1200 nM
4,CCCCC(C(=O)COc1c(F)c(F)cc(F)c1F)n1cc([C@@](C)(NCc2ccc3ncsc3c2)C(C)C)nn1 (some centres undefined),300 nM
5,CCCCC(C(=O)COc1c(F)c(F)cc(F)c1F)n1cc([C@@](C)(NCc2ccc3ncccc3c2)C2CCCC2)nn1 (some centres undefined),260 nM
6,CCCCC(C(=O)COc1c(F)c(F)cc(F)c1F)n1cc([C@@](C)(NCc2ccc3ncccc3c2)C(C)C)nn1 (some centres undefined),3800 nM
7,C[C@@](NCc1ccc2ncsc2c1)(c1cn(C(CCS(C)(=O)=O)C(=O)COc2c(F)c(F)cc(F)c2F)nn1)C1CCCC1 (some centres undefined),200 nM

# System: not listed separately
# Assay: Half life in mice after oral dosing
# Details: in vivo
row,Compound,half-life
1,CCCCC(C(=O)COc1c(F)c(F)cc(F)c1F)n1cc([C@@](C)(NCc2ccc3ncccc3c2)C(C)C)nn1 (some centres undefined),3.3 h

# Biological target: Cruzipain (Trypanosoma cruzi, UniProt P25779)
# Assay: Inhibition of Trypanosoma cruzi recombinant cruzain using Z-FR-AMC as substrate after 5 mins by fluorescence assay
# Details: not given
# Chain of Cruzipain (P25779 whole entry): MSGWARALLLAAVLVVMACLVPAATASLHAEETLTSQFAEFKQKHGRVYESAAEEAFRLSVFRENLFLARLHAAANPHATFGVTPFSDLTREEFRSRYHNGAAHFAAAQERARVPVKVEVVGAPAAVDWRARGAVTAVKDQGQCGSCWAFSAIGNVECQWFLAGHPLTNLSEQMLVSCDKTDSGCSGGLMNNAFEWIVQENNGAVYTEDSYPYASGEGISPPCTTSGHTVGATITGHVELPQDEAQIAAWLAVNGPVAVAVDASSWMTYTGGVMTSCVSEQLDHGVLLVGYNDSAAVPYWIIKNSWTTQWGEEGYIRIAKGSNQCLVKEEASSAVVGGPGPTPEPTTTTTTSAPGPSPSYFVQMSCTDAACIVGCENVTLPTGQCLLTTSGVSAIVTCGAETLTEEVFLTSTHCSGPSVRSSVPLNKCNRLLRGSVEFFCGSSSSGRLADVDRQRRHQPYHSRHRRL
row,Compound,IC50
1,COCCC(C(=O)COc1c(F)c(F)cc(F)c1F)n1cc([C@@](C)(NCc2ccc3ncccc3c2)C(C)C)nn1 (some centres undefined),340 nM
2,COCCC(C(=O)COc1c(F)c(F)cc(F)c1F)n1cc([C@@](C)(NCc2ccn3nccc3n2)C2CCCC2)nn1 (some centres undefined),2820 nM
3,CCCCC(C(=O)COc1c(F)c(F)cc(F)c1F)n1cc([C@@](C)(NC(=O)c2ccc3ncsc3c2)C(C)C)nn1 (some centres undefined),3590 nM
4,CCCCC(C(=O)COc1c(F)c(F)cc(F)c1F)n1cc([C@@](C)(NCc2ccn3nccc3n2)C2CCCC2)nn1 (some centres undefined),3 nM
5,CCCCC(C(=O)COc1c(F)c(F)cc(F)c1F)n1cc([C@@](C)(NCc2ccn3nccc3n2)C(C)C)nn1 (some centres undefined),75 nM
6,CC(C)[C@](C)(NCc1ccc2ncccc2c1)c1cn(C(CCS(C)(=O)=O)C(=O)COc2c(F)c(F)cc(F)c2F)nn1 (some centres undefined),560 nM
7,CCCCC(C(=O)COc1c(F)c(F)cc(F)c1F)n1cc([C@@](C)(NCc2ccc3ncsc3c2)C(C)C)nn1 (some centres undefined),37 nM
8,CCCCC(C(=O)COc1c(F)c(F)cc(F)c1F)n1cc([C@@](C)(NCc2ccc3ncccc3c2)C2CCCC2)nn1 (some centres undefined),27 nM
9,C[C@@](NCc1ccc2ncsc2c1)(c1cn(C(CCS(C)(=O)=O)C(=O)COc2c(F)c(F)cc(F)c2F)nn1)C1CCCC1 (some centres undefined),25 nM

# System: not listed separately
# Assay: AUC in mouse at 40 mg/kg, po
# Assay type: ADME, organism-based
# Details: in vivo
row,Compound,AUC
1,CCCCC(C(=O)COc1c(F)c(F)cc(F)c1F)n1cc([C@@](C)(NCc2ccn3nccc3n2)C2CCCC2)nn1 (some centres undefined),8110 ng·h/mL
2,CCCCC(C(=O)COc1c(F)c(F)cc(F)c1F)n1cc([C@@](C)(NCc2ccc3ncsc3c2)C(C)C)nn1 (some centres undefined),6570 ng·h/mL
3,CCCCC(C(=O)COc1c(F)c(F)cc(F)c1F)n1cc([C@@](C)(NCc2ccc3ncccc3c2)C2CCCC2)nn1 (some centres undefined),8100 ng·h/mL
4,CCCCC(C(=O)COc1c(F)c(F)cc(F)c1F)n1cc([C@@](C)(NCc2ccc3ncccc3c2)C(C)C)nn1 (some centres undefined),3860 ng·h/mL

# System: not listed separately
# Assay: AUC in mouse at 10 mg/kg, iv
# Assay type: ADME, organism-based
# Details: in vivo
row,Compound,AUC
1,CCCCC(C(=O)COc1c(F)c(F)cc(F)c1F)n1cc([C@@](C)(NCc2ccn3nccc3n2)C2CCCC2)nn1 (some centres undefined),5370 ng·h/mL
2,CCCCC(C(=O)COc1c(F)c(F)cc(F)c1F)n1cc([C@@](C)(NCc2ccc3ncsc3c2)C(C)C)nn1 (some centres undefined),9610 ng·h/mL
3,CCCCC(C(=O)COc1c(F)c(F)cc(F)c1F)n1cc([C@@](C)(NCc2ccc3ncccc3c2)C2CCCC2)nn1 (some centres undefined),8710 ng·h/mL
4,CCCCC(C(=O)COc1c(F)c(F)cc(F)c1F)n1cc([C@@](C)(NCc2ccc3ncccc3c2)C(C)C)nn1 (some centres undefined),4670 ng·h/mL

# System: not listed separately
# Assay: Volume of distribution at steady state in mouse at 10 mg/kg, iv
# Assay type: ADME, organism-based
# Details: in vivo, read-out: Vdss
# How it was run: as §1
row,Compound,Vd
1,CCCCC(C(=O)COc1c(F)c(F)cc(F)c1F)n1cc([C@@](C)(NCc2ccn3nccc3n2)C2CCCC2)nn1 (some centres undefined),4.19 L/kg
2,CCCCC(C(=O)COc1c(F)c(F)cc(F)c1F)n1cc([C@@](C)(NCc2ccc3ncsc3c2)C(C)C)nn1 (some centres undefined),6.5 L/kg
3,CCCCC(C(=O)COc1c(F)c(F)cc(F)c1F)n1cc([C@@](C)(NCc2ccc3ncccc3c2)C2CCCC2)nn1 (some centres undefined),5.4 L/kg
4,CCCCC(C(=O)COc1c(F)c(F)cc(F)c1F)n1cc([C@@](C)(NCc2ccc3ncccc3c2)C(C)C)nn1 (some centres undefined),4.2 L/kg

# System: Trypanosoma cruzi
# Assay: Antitrypanosomal activity against Trypanosoma cruzi infected in C2C12 cells after 72 hrs by DAPI staining
# Assay type: functional, organism-based
# Details: C2C12, 72 h
row,Compound,IC50
1,COCCC(C(=O)COc1c(F)c(F)cc(F)c1F)n1cc([C@@](C)(NCc2ccc3ncccc3c2)C(C)C)nn1 (some centres undefined),2 nM
2,COCCC(C(=O)COc1c(F)c(F)cc(F)c1F)n1cc([C@@](C)(NCc2ccn3nccc3n2)C2CCCC2)nn1 (some centres undefined),20 nM
3,CCCCC(C(=O)COc1c(F)c(F)cc(F)c1F)n1cc([C@@](C)(NC(=O)c2ccc3ncsc3c2)C(C)C)nn1 (some centres undefined),650 nM
4,CCCCC(C(=O)COc1c(F)c(F)cc(F)c1F)n1cc([C@@](C)(NCc2ccn3nccc3n2)C(C)C)nn1 (some centres undefined),8 nM
5,CC(C)[C@](C)(NCc1ccc2ncccc2c1)c1cn(C(CCS(C)(=O)=O)C(=O)COc2c(F)c(F)cc(F)c2F)nn1 (some centres undefined),380 nM
6,CCCCC(C(=O)COc1c(F)c(F)cc(F)c1F)n1cc([C@@](C)(NCc2ccc3ncsc3c2)C(C)C)nn1 (some centres undefined),2 nM
7,CCCCC(C(=O)COc1c(F)c(F)cc(F)c1F)n1cc([C@@](C)(NCc2ccc3ncccc3c2)C2CCCC2)nn1 (some centres undefined),15 nM
8,CCCCC(C(=O)COc1c(F)c(F)cc(F)c1F)n1cc([C@@](C)(NCc2ccc3ncccc3c2)C(C)C)nn1 (some centres undefined),22 nM
9,C[C@@](NCc1ccc2ncsc2c1)(c1cn(C(CCS(C)(=O)=O)C(=O)COc2c(F)c(F)cc(F)c2F)nn1)C1CCCC1 (some centres undefined),10 nM

# System: not listed separately
# Assay: Clearance in mouse at 10 mg/kg, iv
# Assay type: ADME, organism-based
# Details: in vivo
# How it was run: as §1
row,Compound,clearance
1,CCCCC(C(=O)COc1c(F)c(F)cc(F)c1F)n1cc([C@@](C)(NCc2ccn3nccc3n2)C2CCCC2)nn1 (some centres undefined),30.7 mL/min/kg
2,CCCCC(C(=O)COc1c(F)c(F)cc(F)c1F)n1cc([C@@](C)(NCc2ccc3ncsc3c2)C(C)C)nn1 (some centres undefined),16.6 mL/min/kg
3,CCCCC(C(=O)COc1c(F)c(F)cc(F)c1F)n1cc([C@@](C)(NCc2ccc3ncccc3c2)C2CCCC2)nn1 (some centres undefined),19 mL/min/kg
4,CCCCC(C(=O)COc1c(F)c(F)cc(F)c1F)n1cc([C@@](C)(NCc2ccc3ncccc3c2)C(C)C)nn1 (some centres undefined),36.2 mL/min/kg

# System: not listed separately
# Assay: Cmax in mouse at 40 mg/kg, po
# Assay type: ADME, organism-based
# Parameters: dose 40 mg/kg, route oral
# Details: in vivo
# How it was run: as §2
row,Compound,Cmax
1,CCCCC(C(=O)COc1c(F)c(F)cc(F)c1F)n1cc([C@@](C)(NCc2ccc3ncsc3c2)C(C)C)nn1 (some centres undefined),1230 ng/mL
2,CCCCC(C(=O)COc1c(F)c(F)cc(F)c1F)n1cc([C@@](C)(NCc2ccc3ncccc3c2)C(C)C)nn1 (some centres undefined),833 ng/mL

# System: Mus musculus
# Assay: Oral bioavailability in mouse at 40 mg/kg
# Assay type: ADME, organism-based
# Details: in vivo
# How it was run: as §1
row,Compound,F
1,CCCCC(C(=O)COc1c(F)c(F)cc(F)c1F)n1cc([C@@](C)(NCc2ccn3nccc3n2)C2CCCC2)nn1 (some centres undefined),37%
2,CCCCC(C(=O)COc1c(F)c(F)cc(F)c1F)n1cc([C@@](C)(NCc2ccc3ncsc3c2)C(C)C)nn1 (some centres undefined),19.1%
3,CCCCC(C(=O)COc1c(F)c(F)cc(F)c1F)n1cc([C@@](C)(NCc2ccc3ncccc3c2)C2CCCC2)nn1 (some centres undefined),23%
4,CCCCC(C(=O)COc1c(F)c(F)cc(F)c1F)n1cc([C@@](C)(NCc2ccc3ncccc3c2)C(C)C)nn1 (some centres undefined),21%

# System: not listed separately
# Assay: Half life in mouse at 10 mg/kg, iv
# Assay type: ADME, organism-based
# Details: in vivo
# How it was run: as §1
row,Compound,half-life
1,CCCCC(C(=O)COc1c(F)c(F)cc(F)c1F)n1cc([C@@](C)(NCc2ccn3nccc3n2)C2CCCC2)nn1 (some centres undefined),3.04 h
2,CCCCC(C(=O)COc1c(F)c(F)cc(F)c1F)n1cc([C@@](C)(NCc2ccc3ncsc3c2)C(C)C)nn1 (some centres undefined),5.67 h
3,CCCCC(C(=O)COc1c(F)c(F)cc(F)c1F)n1cc([C@@](C)(NCc2ccc3ncccc3c2)C2CCCC2)nn1 (some centres undefined),4.2 h
4,CCCCC(C(=O)COc1c(F)c(F)cc(F)c1F)n1cc([C@@](C)(NCc2ccc3ncccc3c2)C(C)C)nn1 (some centres undefined),2.95 h
